ChEMBL document CHEMBL6177922, “Antibacterial activity of the structurally novel C-2 amine-substituted analogues based on quinoxaline” (RSC Med Chem, 2025)
Converted amounts (≈) assume the structure as drawn. The source made the active and inactive calls. The calls are words filed in the database; no cut-off is given here.

Columns and labels:
Staphylococcus aureus [1] = test: Antibacterial activity against drug sensitive Staphylococcus aureus RN4220 assessed as reduction in bacterial growth by broth microdilution method; type: functional
How it was run: (§1)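 MICs were determined by standard twofold serial broth microdilution in lysogeny broth (LB) medium.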

Bacillus subtilis = test: Antibacterial activity against drug sensitive Bacillus subtilis 168 assessed as reduction in bacterial growth by broth microdilution method; type: functional; how it was run: as §1
Escherichia coli = test: Antibacterial activity against drug sensitive Escherichia coli DH5alpha assessed as reduction in bacterial growth by broth microdilution method; type: functional; how it was run: as §1
Pseudomonas aeruginosa = test: Antibacterial activity against drug sensitive Pseudomonas aeruginosa PAO1 assessed as reduction in bacterial growth by broth microdilution method; type: functional; how it was run: as §1
Staphylococcus aureus [2] = test: Antibacterial activity against methicillin-resistant Staphylococcus aureus USA300 assessed as reduction in bacterial growth by broth microdilution method; type: functional
How it was run: (§2)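 Twofold serial dilution (microdilution) MIC in lysogeny broth (LB) medium against drug-resistant strains: MRSA USA300, vancomycin-resistant Enterococci, Klebsiella pneumoniae.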

Enterococcus = test: Antibacterial activity against vancomycin-resistant Enterococcus assessed as reduction in bacterial growth by broth microdilution method; type: functional; how it was run: as §2
Klebsiella pneumoniae = test: Antibacterial activity against drug-resistant Klebsiella pneumoniae assessed as reduction in bacterial growth by broth microdilution method; type: functional; how it was run: as §2
MCF7 = test: Cytotoxicity against human MCF7 cells assessed as inhibition of cell growth incubated for 24 hrs by MTT assay; type: functional, cell-based; conditions: MCF7, 24 h
How it was run: (§3)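 MTT assay with 24 h exposure of cells to the samples. IC50 is the concentration giving 50% growth inhibition, reported as mean ± S.D. of three independent experiments.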

[3] = Cytotoxicity against human HEK293 cells assessed as inhibition of cell growth incubated for 24 hrs by MTT assay; type: toxicity, cell-based; how it was run: as §3
[4] = Cytotoxicity against human HK-2 cells assessed as inhibition of cell growth incubated for 24 hrs by MTT assay; type: toxicity, cell-based; how it was run: as §3
Staphylococcus aureus [5] = test: Bactericidal activity against methicillin-resistant Staphylococcus aureus assessed as inhibition of bacterial growth at 2 times MIC incubated for 24 hrs by time kill assay; type: functional, organism-based
How it was run: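 Time-kill: MRSA grown 24 h at 37 °C, adjusted to ~2 × 10^6 CFU mL-1, exposed at 2× or 3× MIC with shaking at 37 °C. Aliquots taken at 0.5–13 h, serially diluted 10-fold in PBS, plated on Mueller–Hinton agar, counted after 24 h at 37 °C. Duplicate.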

Staphylococcus aureus [6] = test: Antibacterial activity against methicillin-resistant Staphylococcus aureus infected in Kunming mouse corneal infection model assessed as reduction in viable bacterial count at 6 mg/ml, TOP administered 3 times daily for 1 week; type: functional, organism-based; conditions: time 1.0 weeks
How it was run: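 Corneal infection model: male and female Kunming mice (~20 g) immunosuppressed with daily i.p. cyclophosphamide for 3 days. Anesthetized with i.p. avertin (400 mg kg-1), corneas abraded and given 20 μL MRSA (6 × 10^7 CFU mL-1). From 24 h post-infection, treated by topical smear three times daily for one week. Controls: 5% glucose and 5% vancomycin. Six mice per group. Corneal viable counts measured.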

SMILES | MIC (Staphylococcus aureus [1]) | MIC (Bacillus subtilis) | MIC (Escherichia coli) | MIC (Pseudomonas aeruginosa) | MIC (Staphylococcus aureus [2]) | MIC (Enterococcus) | MIC (Klebsiella pneumoniae) | IC50 (MCF7) | IC50 at 24 h [3] | IC50 at 24 h [4] | Activity (Staphylococcus aureus [5]) | Activity (Staphylococcus aureus [6])
CNc1nc2ccccc2nc1N | 128 µg/mL (≈ 735 µM) | 64 µg/mL (≈ 367 µM) | 128 µg/mL (≈ 735 µM) | 128 µg/mL (≈ 735 µM) | > 128 µg/mL | > 128 µg/mL | > 128 µg/mL | – | – | – | – | –
COc1cccc(CCNc2nc3ccccc3nc2N)c1 | 8 µg/mL (≈ 27.2 µM) | 32 µg/mL (≈ 109 µM) | 16 µg/mL (≈ 54.4 µM) | 64 µg/mL (≈ 217 µM) | 16 µg/mL (≈ 54.4 µM) | 128 µg/mL (≈ 435 µM) | 64 µg/mL (≈ 217 µM) | 74.7 µg/mL (≈ 254 µM) | 130 µg/mL (≈ 443 µM) | 142 µg/mL (≈ 483 µM) | – | –
CCNc1nc2ccccc2nc1N | 128 µg/mL (≈ 680 µM) | 128 µg/mL (≈ 680 µM) | > 128 µg/mL | 128 µg/mL (≈ 680 µM) | > 128 µg/mL | 128 µg/mL (≈ 680 µM) | > 128 µg/mL | – | – | – | – | –
Nc1nc2ccccc2nc1NCCc1ccc(Cl)c(Cl)c1 | > 128 µg/mL | > 128 µg/mL | > 128 µg/mL | > 128 µg/mL | > 128 µg/mL | > 128 µg/mL | > 128 µg/mL | – | – | – | – | –
Nc1nc2ccccc2nc1NCCc1ccccc1Br | 128 µg/mL (≈ 373 µM) | 64 µg/mL (≈ 186 µM) | > 128 µg/mL | 128 µg/mL (≈ 373 µM) | 128 µg/mL (≈ 373 µM) | 128 µg/mL (≈ 373 µM) | 64 µg/mL (≈ 186 µM) | – | – | – | – | –
Cc1ccc(CCNc2nc3ccccc3nc2N)cc1 | 16 µg/mL (≈ 57.5 µM) | 32 µg/mL (≈ 115 µM) | 32 µg/mL (≈ 115 µM) | 64 µg/mL (≈ 230 µM) | 32 µg/mL (≈ 115 µM) | > 128 µg/mL | 64 µg/mL (≈ 230 µM) | 70.9 µg/mL (≈ 255 µM) | 136 µg/mL (≈ 487 µM) | 150 µg/mL (≈ 538 µM) | – | –
NC[C@H]1O[C@H](O[C@H]2[C@H](O)[C@@H](O[C@H]3O[C@H](CO)[C@@H](O)[C@H](N)[C@H]3O)[C@H](N)C[C@@H]2N)[C@H](O)[C@@H](O)[C@@H]1O [KANAMYCIN] | 1 µg/mL (≈ 2.06 µM) | 0.5 µg/mL (≈ 1.03 µM) | 1 µg/mL (≈ 2.06 µM) | 4 µg/mL (≈ 8.26 µM) | 1 µg/mL (≈ 2.06 µM) | 8 µg/mL (≈ 16.5 µM) | 4 µg/mL (≈ 8.26 µM) | – | – | – | – | –
Nc1nc2ccccc2nc1NCCc1ccc(F)cc1 | 64 µg/mL (≈ 227 µM) | 64 µg/mL (≈ 227 µM) | 128 µg/mL (≈ 453 µM) | > 128 µg/mL | > 128 µg/mL | 128 µg/mL (≈ 453 µM) | 128 µg/mL (≈ 453 µM) | – | – | – | – | –
Nc1nc2ccccc2nc1NCc1ccc2ccccc2c1 | 32 µg/mL (≈ 107 µM) | 32 µg/mL (≈ 107 µM) | 64 µg/mL (≈ 213 µM) | > 128 µg/mL | 64 µg/mL (≈ 213 µM) | > 128 µg/mL | > 128 µg/mL | 69.7 µg/mL (≈ 232 µM) | 131 µg/mL (≈ 435 µM) | 147 µg/mL (≈ 488 µM) | – | –
Nc1nc2ccccc2nc1NCCc1ccccc1 | 32 µg/mL (≈ 121 µM) | 64 µg/mL (≈ 242 µM) | 128 µg/mL (≈ 484 µM) | 128 µg/mL (≈ 484 µM) | > 128 µg/mL | > 128 µg/mL | > 128 µg/mL | 72.3 µg/mL (≈ 274 µM) | 123 µg/mL (≈ 467 µM) | 130 µg/mL (≈ 493 µM) | – | –
COc1ccc(CCNc2nc3ccccc3nc2N)cc1 | 16 µg/mL (≈ 54.4 µM) | 16 µg/mL (≈ 54.4 µM) | 32 µg/mL (≈ 109 µM) | 128 µg/mL (≈ 435 µM) | 16 µg/mL (≈ 54.4 µM) | > 128 µg/mL | 64 µg/mL (≈ 217 µM) | 71.5 µg/mL (≈ 243 µM) | 129 µg/mL (≈ 437 µM) | 139 µg/mL (≈ 471 µM) | – | –
Nc1nc2ccccc2nc1NCCc1ccccc1F | 64 µg/mL (≈ 227 µM) | 128 µg/mL (≈ 453 µM) | 128 µg/mL (≈ 453 µM) | 128 µg/mL (≈ 453 µM) | 128 µg/mL (≈ 453 µM) | 128 µg/mL (≈ 453 µM) | > 128 µg/mL | – | – | – | – | –
Nc1nc2ccccc2nc1NCCCc1ccccc1 | 32 µg/mL (≈ 115 µM) | 64 µg/mL (≈ 230 µM) | 128 µg/mL (≈ 460 µM) | > 128 µg/mL | 128 µg/mL (≈ 460 µM) | 128 µg/mL (≈ 460 µM) | 128 µg/mL (≈ 460 µM) | 68.7 µg/mL (≈ 247 µM) | 126 µg/mL (≈ 451 µM) | 141 µg/mL (≈ 506 µM) | – | –
CCn1cc(C(=O)O)c(=O)c2cc(F)c(N3CCNCC3)cc21 | – | – | – | – | – | – | – | – | – | – | Active | –
CN[C@H](CC(C)C)C(=O)N[C@H]1C(=O)N[C@@H](CC(N)=O)C(=O)N[C@H]2C(=O)N[C@H]3C(=O)N[C@H](C(=O)N[C@H](C(=O)O)c4cc(O)cc(O)c4-c4cc3ccc4O)[C@H](O)c3ccc(c(Cl)c3)Oc3cc2cc(c3O[C@@H]2O[C@H](CO)[C@@H](O)[C@H](O)[C@H]2O[C@H]2C[C@](C)(N)[C@H](O)[C@H](C)O2)Oc2ccc(cc2Cl)[C@H]1O | – | – | – | – | – | – | – | – | – | – | – | Active
Nc1nc2ccccc2nc1NCCc1ccc(Br)cc1 | 64 µg/mL (≈ 186 µM) | 64 µg/mL (≈ 186 µM) | 128 µg/mL (≈ 373 µM) | 128 µg/mL (≈ 373 µM) | > 128 µg/mL | > 128 µg/mL | > 128 µg/mL | – | – | – | – | –
Nc1nc2ccccc2nc1NCCC1CCCCC1 | 128 µg/mL (≈ 473 µM) | > 128 µg/mL | > 128 µg/mL | 128 µg/mL (≈ 473 µM) | 128 µg/mL (≈ 473 µM) | > 128 µg/mL | > 128 µg/mL | – | – | – | – | –
Nc1nc2ccccc2nc1NCCC1=CCCCC1 | 64 µg/mL (≈ 238 µM) | 128 µg/mL (≈ 477 µM) | > 128 µg/mL | > 128 µg/mL | > 128 µg/mL | > 128 µg/mL | > 128 µg/mL | – | – | – | – | –
O=c1[nH]cc(F)c(=O)[nH]1 [FLUOROURACIL] | – | – | – | – | – | – | – | 0.85 µg/mL (≈ 6.53 µM) | – | – | – | –
